Assay outcomes: PubChem, Broad Institute
Hits are enriched below; roughly 1.7% of the tested compounds scored in any of these assays.
CSC inhib – blocks cancer stem cells; cancer stem cell-like cells viability, luminescence; inhibition, % at 7.5 µM; 1.1% of 300,000 active; in the data active means inhibition above about 75%; tested in HMLE shEcad cells
PglD DTNB – inhibitors of Campylobacter jejuni PglD acetyltransferase; purified PglD enzyme, DTNB colorimetric CoA detection; inhibition, % at 12.5 µM; 0.098% of 360,000 active; AID 602405; in the data active means inhibition above about 16%, passing the limit was not always enough
FN deposition inh – fibronectin deposition inhibition. AH1F fibroblasts, Alexa488-fibronectin deposition fluorescence, overnight. AID 743247. inhibition, % at 12.6 µM. 0.086% of 350,000 active;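 active means mean inhibition across replicates of 30% or more, regardless of how many single replicates reach that level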;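 further: positive control wells lacked labelled fibronectin entirely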
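Material: AH1F fibroblast monolayer depositing Alexa488-labelled fibronectin into matrix | Input: 10000 AH1F cells/well | Medium: DMEM plus 2% serum, read in PBS | Reagent: Alexa488-fibronectin, 24 nM final in well | Compound dosing: One dose per compound, pinned | Schedule: 1 h adhesion, overnight exposure | Measured by: Fluorescence at 485 nm excitation, 525 nm emission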
PfHsp90 yeast 2 – inhibits growth of yeast expressing Plasmodium falciparum Hsp90 | S. cerevisiae expressing PfHsp90, BacTiter-Glo ATP, 48 h; yeast lacking PDR1 and PDR3 efflux regulators | inhibition, % at 9.4 µM | 0.32% of 310,000 active;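 active means every replicate shows inhibition above about 80%, whatever the replicate mean, limit read from the data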;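 further: 0% = DMSO neutral controls and 100% = 20 µM radicicol positive controls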
SKKanGAS inh – blocks kanamycin growth of S. pyogenes SKKanGAS strain. inhibition, % at 7.5 µM. BacTiter-Glo, 6 h. AID 1662. 1.3% of 300,000 active;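 active means mean replicate score, as percent of positive control median, at least 50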;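 further: strain carries kanamycin resistance gene driven by streptokinase promoter and grows in 40 µg/ml kanamycin; loss of luminescence reflects streptokinase promoter inhibition or plain growth inhibition; 0% = median of DMSO wells and 100% = positive control at its reference dose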
Rtt109 Vps75 – blocks Candida albicans Rtt109/Vps75 acetyltransferase activity | 0.16% of 330,000 active | inhibition, % at 34.9 µM | purified Rtt109/Vps75, ThioGlo CoA-SH fluorescence, 4 h;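 active means inhibition of at least 50% in every replicate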
Target sequence (Q5AAJ8 whole entry, looked up): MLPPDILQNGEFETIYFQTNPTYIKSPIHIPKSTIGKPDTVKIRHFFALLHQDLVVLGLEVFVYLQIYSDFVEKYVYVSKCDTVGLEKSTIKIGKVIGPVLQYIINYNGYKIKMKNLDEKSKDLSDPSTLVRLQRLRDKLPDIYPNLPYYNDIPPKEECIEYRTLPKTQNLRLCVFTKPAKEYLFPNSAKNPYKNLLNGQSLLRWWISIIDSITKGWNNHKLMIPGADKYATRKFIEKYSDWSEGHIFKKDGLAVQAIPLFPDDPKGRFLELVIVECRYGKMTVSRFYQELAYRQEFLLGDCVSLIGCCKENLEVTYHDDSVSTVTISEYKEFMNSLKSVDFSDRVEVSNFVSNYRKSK
Active calls of the source: *; ? = inconclusive; / = not tested or not shown.

SMILES	CSC inhib	PglD DTNB	FN deposition inh	PfHsp90 yeast 2	SKKanGAS inh	Rtt109 Vps75
CCCOC(=O)c1ccc(Oc2cn[nH]c2-c2ccc(OCC)cc2O)cc1	-7	-3	-4	98*	78*	?
COc1cc(/C=C/C(=O)OCC(=O)c2c(N)n(C)c(=O)n(C)c2=O)ccc1OCC#N	-1	/	-3	15	56*	-2
CC(C)NC(=O)Nc1ccc2c(c1)C(=O)N([C@H](C)CO)C[C@H](C)[C@H](CN(C)C(=O)NC1CCCCC1)OCCCC[C@@H](C)O2	/	0	/	/	/	/
O=C(C[C@H]1C[C@H]2c3cc(NC(=O)CC4CC4)ccc3O[C@H]2[C@@H](CO)O1)NCc1cccnc1	/	2	-3	/	/	/
CC(=O)N(C[C@H]1N[C@H](CO)[C@@H]1c1ccc(-c2cncnc2)cc1)C1CCCC1	/	/	3	/	/	/
CCCNC(=O)Nc1ccc2c(c1)C(=O)N(C)C[C@@H](OC)[C@@H](C)CN(C(=O)c1ccccc1F)[C@H](C)CO2	/	/	2	/	/	/
Cc1ccc2nc(-c3ccc(N)cc3)sc2c1	70	4	-9	5	54*	-3
CCCc1ccc(Oc2cn[nH]c2-c2ccc(O)c(C)c2O)cc1	123*	0	/	142*	88*	-11
CCCCNc1c(-c2ccc(-c3cccc(Cl)c3)cc2)nc2ccccn12	97*	2	-7	-28	43	-4
COCCNC(=O)C[C@@H]1CC[C@@H](NS(=O)(=O)c2ccc(C)cc2)[C@H](CO)O1	/	0	1	/	/	/
Oc1c(C(c2ccccc2Cl)N2CCCC2)ccc2cccnc12 (stereo not drawn)	-8	/	2	119*	76*	8
CC(=O)c1cc(CC=C(C)C)c(O)c(CC=C(C)C)c1O	3	-6	/	49	25	-8
CCCN1C[C@@H](C)[C@@H](OC)CN(C)C(=O)c2cc(NC(=O)Nc3c(C)noc3C)ccc2OC[C@H]1C	/	0	-13	/	/	/
CCC1=NN(C(=O)c2ccccc2O)C(O)(c2ccccc2)C1 (stereo not drawn)	79*	-2	14	17	54*	1
CCCCCCSc1cccc(-c2nc3ccc(Cl)cn3c2NCCCC)c1	/	2	-1	-18	/	0
Cc1ccc(Nc2c(-c3ccccc3)nc3cnccn23)cc1	3	/	2	7	-4	29
COc1ccc(S(=O)(=O)Nc2ccc3c(c2)C(=O)N([C@@H](C)CO)C[C@@H](C)[C@H](CN(C)Cc2ccncc2)OCCCC[C@H](C)O3)cc1	/	5	/	/	/	/
COC1OC(COC(=O)c2ccccc2)C(OC(=O)c2ccccc2)C1OC(=O)c1ccccc1 (stereo not drawn)	-7	1	-4	-7	-6	-2
Cc1ccccc1-c1cnc2c(c1)C(=O)N([C@@H](C)CO)C[C@H](C)[C@H](CN(C)Cc1ccncc1)O2	/	-1	/	/	/	/
COc1cc(C(=O)N/N=C/c2ccc(OC(=O)c3ccccc3Cl)c(OC)c2)ccc1O	-15	-1	/	-4	66*	6
O=C(c1cnccn1)N1C[C@H]2[C@@H](c3ccccc31)[C@@H](CO)N2Cc1ccc2c(c1)OCO2	/	1	/	/	/	/
C/C(=N\NC(=O)c1cc(Br)ccc1O)c1cccc(NC(=O)c2ccccc2F)c1	17	1	-3	0	63*	2
COc1ccc(S(=O)(=O)Nc2ccc3c(c2)C(=O)N([C@H](C)CO)C[C@H](C)[C@@H](CN(C)C(=O)Nc2cccc4ccccc24)O3)cc1	/	-2	/	/	/	/
CCN(C(=O)CSc1nc(C)nc2sc(C)c(C)c12)C1CCS(=O)(=O)C1 (stereo not drawn)	/	-1	-1	1	/	0
O=C(NNC(=S)NC(=O)c1ccccc1[N+](=O)[O-])c1ccc(Cl)cc1Cl	-16	/	10	-21	48	19
SMILES	CSC inhib	PglD DTNB	FN deposition inh	PfHsp90 yeast 2	SKKanGAS inh	Rtt109 Vps75
C[C@@H]1CCCCO[C@H](CN(C)Cc2ccc(C(=O)O)cc2)[C@H](C)CN([C@@H](C)CO)C(=O)c2cc(NC(=O)c3ccncc3)ccc2O1	/	1	/	/	/	/
C/C(=N\Nc1ncc(Cl)cc1Cl)c1ccccn1	/	/	/	108*	58*	6
Cc1cc(Nc2nc(Cl)c(Cl)cc2Cl)n(-c2ccccc2)n1	99*	4	/	-13	-5	-8
CN(C)CC(=O)Nc1ccc2c(c1)[C@H]1C[C@@H](CC(=O)NCc3cccnc3)O[C@H](CO)[C@H]1O2	/	1	-2	/	/	/
COc1cccc(-c2ccc(C3[C@@H]4CN(C(=O)C5CC5)C[C@H]3N4)cc2)c1 (stereo partly drawn)	/	/	6	/	/	/
Cc1ccc(C(C)C)c(OCc2ccc(C(=O)N/N=C/c3ccc(O)cc3O)cc2)c1	101*	/	13	32	87*	-3
COCC(=O)Nc1ccc2c(c1)[C@@H]1C[C@H](CC(=O)N3CCCCC3)O[C@H](CO)[C@@H]1O2	/	-1	1	/	/	/
O=C(N/N=C/c1cccc(O)c1)c1ccc(COc2ccccc2Br)cc1	87*	/	-7	6	63*	-1
CC(C)=CCc1c2c(c3occ(-c4ccc(O)cc4)c(=O)c3c1O)C=CC(C)(C)O2	-15	-4	/	-31	111*	5
C[C@@H]1CN([C@H](C)CO)C(=O)c2cc(NC(=O)Nc3ccccc3)ccc2O[C@@H](C)CCCCO[C@@H]1CN(C)Cc1ccccc1	/	-2	4	/	/	/
CC(C)(C)c1nc(SCC(=O)c2ccccc2)c2ccccc2n1	19	/	-44	-19	62*	6
COc1ccc(C(=O)CC(=O)C(=O)Nc2cc(Cl)c(OC)cc2OC)cc1	-2	/	3	10	9	-1
COc1ccc(N2CCN(C(=O)CNC(=O)Cc3ccccc3)CC2)cc1	-14	4	0	-13	-6	53*
Cc1cccc(C(=O)NNC(=S)NC(=O)c2ccccc2)c1	25	2	3	13	96*	2
CC(C)c1ccc(S(=O)(=O)/N=C2/C=C(Sc3ncn[nH]3)C(=O)c3ccccc32)cc1	105*	/	/	-4	/	1
C[C@@H]1CN([C@H](C)CO)C(=O)c2cc(/C=C/c3ccccc3)cnc2O[C@@H]1CN(C)S(=O)(=O)c1cccs1	/	13	/	/	/	/
CCCn1c(C(CO)Nc2nc(-c3cccc(Br)c3)cs2)nc2ccccc21 (stereo not drawn)	11	-7	-3	-88	96*	0
CN(/N=C/c1ccc(Cl)cc1Cl)c1ncc(Cl)cc1C(F)(F)F	7	-11	4	0	76*	-5
